Measurements of several laboratories.
Compare with care: the assays were run in different laboratories.
Cell line: HT-29
Effect on: cell growth or viability

| SMILES | technique | tested at | time | inhibition [%] |
| --- | --- | --- | --- | --- |
| COc1ccc(C(=O)/C=C/c2cccc(Br)c2)cc1S(N)(=O)=O | SRB | 10 µM |  | 156 |
| COc1cc2ncnc(NN=C3C(=O)Nc4ccccc43)c2cc1OC |  | 30 µM |  | 38.7 |
| COc1ccc2c(c1)/C(=N/NC(=O)c1cc3ccccc3[nH]1)C(=O)N2C |  | 30 µM |  | 90.8 |
| COc1ccc(C(=O)/C=C/c2cccc(Cl)c2Cl)cc1S(N)(=O)=O | SRB | 10 µM |  | 106 |
| COc1cc2ncnc(NN=C3C(=O)Nc4ccc(Br)cc43)c2cc1OC |  | 10 µM |  | 18.6 |
| CN1C(=O)/C(=N\NC(=O)c2cc3ccccc3[nH]2)c2ccccc21 |  | 30 µM |  | 78.5 |
| COc1ccc2c(c1)C(=NNc1nc3ccccc3n(C)c1=O)C(=O)N2 |  | 30 µM |  | 48.5 |
| CN1C(=O)/C(=N\NC(=O)c2cc3ccccc3[nH]2)c2cc(Cl)ccc21 |  | 30 µM |  | 92.4 |
| COc1ccccc1/C=C/C(=O)c1ccc(OC)c(S(N)(=O)=O)c1 | SRB | 10 µM |  | 81 |
| CCN(CC)CCNC(=O)c1c(C)[nH]c(/C=C2\C(=O)Nc3ccc(F)cc32)c1C |  | 30 µM |  | 59.5 |
| COc1ccc2c(c1)C(=NNc1nnc(Cc3ccccc3)c3ccccc13)C(=O)N2 |  | 30 µM |  | 9.3 |
| COc1ccc(C(=O)/C=C/c2ccccc2Br)cc1S(N)(=O)=O | SRB | 10 µM |  | 117 |
| COc1cccc2c1C(=O)c1c(O)c3c(c(O)c1C2=O)C[C@@](O)(C(=O)CO)C[C@@H]3O[C@H]1C[C@H](N)[C@H](O)[C@H](C)O1 | SRB | 10 µg/mL | 48 h | 97.1 |
| CN1C(=O)/C(=N\NC(=O)c2cc3ccccc3[nH]2)c2cc(Br)ccc21 |  | 30 µM |  | 95.2 |
| O=C1Nc2ccccc2C1=NNc1nnc2n1N=C(c1ccccc1)CS2 | SRB | 10 µM |  | 28 |
| Cn1c(=O)c(NN=C2C(=O)Nc3ccc(Cl)cc32)nc2ccccc21 |  | 30 µM |  | 16.1 |
| COc1ccc(C(=O)/C=C/c2ccc3ccccc3c2)cc1S(N)(=O)=O | SRB | 10 µM |  | 126 |
| O=C(N/N=C1\C(=O)N(c2ccccc2)c2ccccc21)c1cc2ccccc2[nH]1 |  | 30 µM |  | 97 |
| COc1ccc(C(=O)/C=C/c2cc3c(cc2Br)OCO3)cc1S(N)(=O)=O | SRB | 10 µM |  | 100 |
| COc1ccc2c(c1)C(=NNc1nc(-c3ccc(OC)c(OC)c3)nc3ccccc13)C(=O)N2 |  | 30 µM |  | 6.2 |
